# Experimental data published in ChEMBL document CHEMBL1158117, “Decaspirones A-E, bioactive spirodioxynaphthalenes from the freshwater aquatic fungus Decaisnella thyridioides” (2006).
# Calls of active or inactive are those of the source. The rule behind the calls is not given here.
# How the values were obtained:
# Format in all cases: functional
# Bacillus subtilis = experiment: Antibacterial activity against Bacillus subtilis ATCC 6051 at 50 ug/disk; details: read-out: IZ
# Summary of the method: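 Standard paper-disk agar diffusion test at 50 µg per disk; activity read as the diameter of the inhibition zone in mm.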
# Staphylococcus aureus = experiment: Antibacterial activity against Staphylococcus aureus ATCC 29213 at 100 ug/disk; details: for zone of inhibition at 100 µg/disc: read-out: IZ
# Candida albicans = experiment: Antimicrobial activity against Candida albicans ATCC 14053 at 100 ug/disk; details: for zone of inhibition at 100 µg/disc: read-out: IZ
# Aspergillus flavus [1] = experiment: Antifungal activity against Aspergillus flavus NRRL 6541 at 200 ug/disk; details: read-out: IZ
# Summary of the method: (§1)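 Agar disk diffusion at 200 µg/disk against each fungal strain, scored as the inhibition zone diameter in mm.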
# Fusarium verticillioides [2] = experiment: Antifungal activity against Fusarium verticillioides NRRL 25457 at 200 ug/disk; details: read-out: IZ; summary of the method: as §1
# Aspergillus flavus [3] = experiment: Antifungal activity against Aspergillus flavus NRRL 6541 after 48 hrs; details: NRRL 6541, 48 h
# Summary of the method: (§2)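 Broth microdilution in 96-well plates at 1, 3, 5, 10 and 25 µg/mL, with eight replicate wells per level. Compound in MeOH was dried in the well, redissolved in 10 µL MeOH, then 200 µL potato dextrose broth with about 8000 conidia was added (about 4 × 10^4/mL). For A. flavus, conidia came from 14-day PDA cultures at 25 °C and were filtered through cheesecloth. Plates were incubated 48 h at 25 °C and read on a plate reader every 8-16 h against MeOH-only controls. MIC is the lowest level with no growth. Nystatin was the positive control. F. verticillioides was run analogously.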
# Fusarium verticillioides [4] = experiment: Antifungal activity against Fusarium verticillioides NRRL 25457 after 48 hrs; details: NRRL 25457, 48 h; summary of the method: as §2
# Aspergillus flavus [5] = experiment: Antifungal activity against Aspergillus flavus NRRL 6541 at >25 ug/mL after 48 hrs relative to control; details: in the assay text read “25 ug/mL” for “>25 ug/mL”; summary of the method: as §2
MIC (Aspergillus flavus [3]) [mg/L],MIC (Fusarium verticillioides [4]) [mg/L],SMILES,zone of inhibition at 50 µg/disc (Bacillus subtilis) [mm],zone of inhibition at 100 µg/disc (Staphylococcus aureus) [mm],zone of inhibition at 100 µg/disc (Candida albicans) [mm],zone of inhibition at 200 µg/disc (Aspergillus flavus [1]) [mm],zone of inhibition at 200 µg/disc (Fusarium verticillioides [2]) [mm],Activity (Staphylococcus aureus),Activity (Candida albicans),Activity (Aspergillus flavus [5]) [%]
10,5,O=C1C=CC2(Oc3cccc4cccc(c34)O2)[C@H]2[C@H]1[C@@H](O)C=C[C@H]2O [DECASPIRONE A],39,41,30,20,20,,,
,,CC(=O)O[C@H]1C=C[C@@H](O)[C@@H]2[C@@H]1[C@@H](O)C=CC21Oc2cccc3cccc(c23)O1 [DECASPIRONE B],19,,,,,inactive,inactive,
> 25,25,O=C1C=CC2(Oc3cccc4cccc(c34)O2)[C@H]2[C@H]1[C@@H](O)CC[C@H]2O [DECASPIRONE C],34,28,,15,26,,inactive,27
,,CC(=O)O[C@@H]1C=C[C@H](O)[C@H]2C(=O)C=CC3(Oc4cccc5cccc(c45)O3)[C@@H]21 [DECASPIRONE D],30,30,13,,,,,
,,CC(=O)O[C@H]1C=C[C@@H](O)[C@@H]2[C@@H]1C(=O)C=CC21Oc2cccc3cccc(c23)O1 [DECASPIRONE E],30,,17,,,inactive,,
